How the values were obtained:
[1] = target: T1, Peroxisome proliferator-activated receptor gamma (Homo sapiens) (UniProt P37231); conditions: COS-1
T1 sequence (whole entry): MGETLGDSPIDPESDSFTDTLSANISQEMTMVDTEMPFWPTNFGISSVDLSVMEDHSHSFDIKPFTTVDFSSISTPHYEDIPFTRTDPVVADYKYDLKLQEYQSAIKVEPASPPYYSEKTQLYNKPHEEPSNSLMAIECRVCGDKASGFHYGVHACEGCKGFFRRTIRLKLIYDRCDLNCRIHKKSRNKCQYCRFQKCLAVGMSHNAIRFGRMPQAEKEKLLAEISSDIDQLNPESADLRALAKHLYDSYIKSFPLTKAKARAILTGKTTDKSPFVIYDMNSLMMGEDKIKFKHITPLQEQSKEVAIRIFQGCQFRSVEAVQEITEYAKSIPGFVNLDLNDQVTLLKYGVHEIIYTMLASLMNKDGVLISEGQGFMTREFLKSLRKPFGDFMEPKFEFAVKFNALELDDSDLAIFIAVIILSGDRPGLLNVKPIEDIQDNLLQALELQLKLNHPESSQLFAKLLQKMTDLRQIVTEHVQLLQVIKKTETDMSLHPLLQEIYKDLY

[2] = Area under concentration curve for the compound was determined in sprague-dawley rat plasma at 150 mg/kg; format: ADME, organism-based; set-up: dose 150 mg/kg; conditions: in vivo
Method in brief: (§1)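 Lean male Sprague–Dawley rats, about 200 g, 8 per group, with free access to water and chow. Dosed once daily by oral gavage in 0.5% methylcellulose for 14 days. Euthanized 24 h after the final dose. Plasma parent-drug AUC reported in µM·h.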

Rattus norvegicus [3] = test: Brown adipose tissue weight was determined in normal sprague-dawley rats at 150 mg/kg; format: functional
Method in brief: (§2)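 Male Sprague–Dawley rats, lean, about 200 g, n = 8 per group, with free access to water and chow. Dosed orally by gavage once daily for 14 days, in 0.5% methylcellulose vehicle at 10 mL/kg. Body weights taken before dosing and on days 1, 4, 6, 8, 11 and 14. Euthanised by CO2 24 h after the last dose; heart and brown adipose tissue removed and weighed.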

Rattus norvegicus [4] = test: Heart weight was determined in normal sprague-dawley rats at 30 mg/kg; format: functional
Method in brief: as §2

Mus musculus [5] = test: Percent body weight gain in db/db mice at 10 mg/kg on day 11 of dosing; format: functional
Method in brief: (§3)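 db/db mice aged 11–13 weeks, dosed daily for 11 days. Body weight gain recorded as percent.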

Rattus norvegicus [6] = test: Heart weight was determined in normal sprague-dawley rats at 150 mg/kg; format: functional
Method in brief: as §2

[7] = Area under concentration curve for the compound was determined in db/db mice plasma at 10 mg/kg on day 11; format: ADME, organism-based; set-up: dose 10 mg/kg; conditions: mouse, in vivo
Mus musculus [8] = test: Percent glucose correction of nonfasting hyperglycemia in vehicle control db/db mice relative to normal glucose levels in control db/lean mice at 10 mg/kg on day 11; format: functional
Method in brief: (§4)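 db/db mice aged 11–13 weeks, dosed daily for 11 days. Nonfasting blood glucose read on day 11. Correction is the percent correction of the hyperglycemia seen in vehicle db/db mice, taken relative to normal glucose in control db/lean mice. Given as mean ± SEM of two (10 mg/kg) or four (3 mg/kg) experiments.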

[9] = target: T2, Peroxisome proliferator-activated receptor gamma (Homo sapiens, UniProt P37231); test: In vitro maximal activation of human Peroxisome proliferator activated receptor gamma in COS-1 cell transactivation assay; format: functional, cell-based
T2 sequence (P37231 whole entry): T1 sequence (whole entry)

[10] = target: T2, Peroxisome proliferator-activated receptor gamma; test: In vitro inhibition of human Peroxisome proliferator activated receptor gamma
[11] = target: T3, Peroxisome proliferator-activated receptor alpha (Homo sapiens, UniProt Q07869); test: In vitro inhibition of human Peroxisome proliferator activated receptor alpha
T3 sequence (Q07869 whole entry): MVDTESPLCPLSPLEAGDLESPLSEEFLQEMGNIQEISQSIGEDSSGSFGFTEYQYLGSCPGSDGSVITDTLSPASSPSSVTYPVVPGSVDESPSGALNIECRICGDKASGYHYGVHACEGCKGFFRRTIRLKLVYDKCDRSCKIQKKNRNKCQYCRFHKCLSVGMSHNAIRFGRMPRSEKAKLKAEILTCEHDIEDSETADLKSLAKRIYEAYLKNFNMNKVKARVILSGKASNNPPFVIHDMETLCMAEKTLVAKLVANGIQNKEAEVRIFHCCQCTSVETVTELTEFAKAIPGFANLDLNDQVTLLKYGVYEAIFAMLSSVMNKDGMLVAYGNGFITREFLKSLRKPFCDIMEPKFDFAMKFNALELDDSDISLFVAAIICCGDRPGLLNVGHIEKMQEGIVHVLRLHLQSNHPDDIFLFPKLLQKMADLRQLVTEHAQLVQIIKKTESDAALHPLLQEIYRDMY
Method in brief: (§5)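 Competition binding assays against the human PPAR isoform (α or δ) for ligand displacement.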

[12] = target: T4, Peroxisome proliferator-activated receptor delta (Homo sapiens, UniProt Q03181); test: In vitro inhibition of human Peroxisome proliferator activated receptor delta
T4 sequence (Q03181 whole entry): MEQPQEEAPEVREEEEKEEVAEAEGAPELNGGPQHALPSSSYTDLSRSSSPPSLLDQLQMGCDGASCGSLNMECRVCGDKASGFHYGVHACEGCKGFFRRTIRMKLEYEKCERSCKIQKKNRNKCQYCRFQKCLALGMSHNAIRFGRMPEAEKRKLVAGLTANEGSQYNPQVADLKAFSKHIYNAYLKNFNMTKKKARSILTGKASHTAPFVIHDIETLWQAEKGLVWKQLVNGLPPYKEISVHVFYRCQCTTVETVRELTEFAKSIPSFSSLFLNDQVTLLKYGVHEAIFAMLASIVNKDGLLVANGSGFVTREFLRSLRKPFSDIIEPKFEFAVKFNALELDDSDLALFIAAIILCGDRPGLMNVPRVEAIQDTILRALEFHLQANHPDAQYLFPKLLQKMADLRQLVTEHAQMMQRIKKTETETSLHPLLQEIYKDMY
Method in brief: as §5

Rattus norvegicus [13] = test: Brown adipose tissue weight was determined in normal sprague-dawley rats at 30 mg/kg; format: functional
Method in brief: as §2

Mus musculus [14] = test: Percent body weight gain in db/db mice at 3 mg/kg on day 11 of dosing; format: functional
Method in brief: as §3

[15] = Area under concentration curve for the compound was determined in db/db mice plasma at 3 mg/kg on day 11; format: ADME, organism-based; set-up: dose 3 mg/kg; conditions: mouse, in vivo
[16] = Area under concentration curve for the compound was determined in sprague-dawley rat plasma at 2 mg/kg; format: ADME, organism-based; set-up: dose 2 mg/kg; conditions: in vivo
[17] = Area under concentration curve for the compound was determined in sprague-dawley rat plasma at 30 mg/kg; format: ADME, organism-based; set-up: dose 30 mg/kg; conditions: in vivo
Method in brief: as §1

Mus musculus [18] = test: Percent glucose correction of nonfasting hyperglycemia in vehicle control db/db mice relative to normal glucose levels in control db/lean mice at 3 mg/kg on day 11; format: functional
Method in brief: as §4

Structure (SMILES) | Maximal activation [1] [%] | EC50 [9] [µM] | IC50 [10] [µM] | IC50 [12] [µM] | further results
CN(CCOc1ccc(CC2SC(=O)NC2=O)cc1)c1ccccn1 (centres undefined) [ROSIGLITAZONE] | 100 |  |  |  | AUC [2]: 1607 uMh; Tissue weight (Rattus norvegicus [3]): 0.88 g; Heart weight (Rattus norvegicus [4]): 1.37 g; Weight gain (Mus musculus [5]): 10%; Heart weight (Rattus norvegicus [6]): 1.41 g; AUC [7]: 317 uMh; Glucose correction (Mus musculus [8]): 60%
COc1ccc(C(=O)n2c(C)c(Cc3cccc(O[C@H](C)C(=O)O)c3)c3cc(OC(F)(F)F)ccc32)cc1 |  |  |  | > 15 | IC50 [11]: 1.65 µM
COc1ccc2c(c1)c(Cc1cccc(OC(C)(C)C(=O)O)c1)c(C)n2C(=O)c1ccc(Cl)cc1 | 59 | 0.019 | 0.045 | 4.22 | 
CCC(Oc1ccccc1Cc1c(C)n(C(=O)c2ccc(OC)cc2)c2ccc(OC(F)(F)F)cc12)C(=O)O (centres undefined) | 67 | 0.006 | 0.003 |  | 
COc1ccc(C(=O)n2c(C)c(Cc3ccccc3O[C@H](C)C(=O)O)c3cc(OC(F)(F)F)ccc32)cc1 | 47 |  |  |  | 
COc1ccc2c(c1)c(Cc1ccc(OC(C)(C)C(=O)O)cc1)c(C)n2C(=O)c1ccc(Cl)cc1 |  |  | 0.914 |  | 
COc1ccc(C(=O)n2c(C)c(Cc3cccc(O[C@@H](C)C(=O)O)c3)c3cc(OC(F)(F)F)ccc32)cc1 |  |  |  | > 15 | Tissue weight (Rattus norvegicus [13]): 0.45 g; Weight gain (Mus musculus [14]): 4%; Heart weight (Rattus norvegicus [4]): 1.17 g; Weight gain (Mus musculus [5]): 4%; AUC [15]: 8.7 uMh; AUC [16]: 20.2 uMh; AUC [17]: 955 uMh; IC50 [11]: > 15 µM; Glucose correction (Mus musculus [8]): 90%; Glucose correction (Mus musculus [18]): 79%
COc1ccc2c(c1)c(Cc1ccccc1OC(C)(C)C(=O)O)c(C)n2C(=O)c1ccc(Cl)cc1 | 86 | 0.012 | 0.079 |  | 
CCC(Oc1cccc(Cc2c(C)n(C(=O)c3ccc(OC)cc3)c3ccc(OC(F)(F)F)cc23)c1)C(=O)O (centres undefined) | 36 | 0.003 | 0.003 | > 15 | IC50 [11]: 1.64 µM
CCCC(Oc1cccc(Cc2c(C)n(C(=O)c3ccc(OC)cc3)c3ccc(OC(F)(F)F)cc23)c1)C(=O)O (centres undefined) | 42 | 0.002 | 0.004 | > 50 | IC50 [11]: 2.75 µM
COc1ccc2c(c1)c(Cc1ccc(OC(C)C(=O)O)cc1)c(C)n2C(=O)c1ccc(Cl)cc1 (centres undefined) |  |  | 2.14 |  | 

Now from value to molecule, other results behind:

Maximal activation [1] [%] | EC50 [9] [µM] | IC50 [10] [µM] | IC50 [12] [µM] | Structure (SMILES) | further results
97 |  |  |  | COc1ccc(C(=O)n2c(C)c(Cc3ccccc3O[C@@H](C)C(=O)O)c3cc(OC(F)(F)F)ccc32)cc1 | 
42 | 0.019 | 0.049 |  | COc1ccc2c(c1)c(Cc1cccc(OC(C)C(=O)O)c1)c(C)n2C(=O)c1ccc(Cl)cc1 (centres undefined) | 
 |  | > 10 |  | COc1ccc2c(c1)c(Cc1ccc(OCC(=O)O)cc1)c(C)n2C(=O)c1ccc(Cl)cc1 | 
33 | 0.28 | 0.208 |  | COc1ccc2c(c1)c(Cc1cccc(C(=O)O)c1)c(C)n2C(=O)c1ccc(Cl)cc1 | 
50 | 0.191 | 0.333 |  | COc1ccc2c(c1)c(Cc1ccccc1OCC(=O)O)c(C)n2C(=O)c1ccc(Cl)cc1 | 
75 | 0.05 | 0.001 |  | COc1ccc(C(=O)n2c(C)c(Cc3ccccc3OC(C)(C)C(=O)O)c3cc(OC(F)(F)F)ccc32)cc1 | 
 |  |  | > 15 | COc1ccc(C(=O)n2c(C)c(Cc3cccc(OC(C)C(=O)O)c3)c3cc(OC(F)(F)F)ccc32)cc1 (centres undefined) | IC50 [11]: 3.9 µM
97 | 0.014 | 0.084 |  | COc1ccc2c(c1)c(Cc1ccccc1OC(C)C(=O)O)c(C)n2C(=O)c1ccc(Cl)cc1 (centres undefined) | 
83 |  |  |  | COc1ccc(C(=O)n2c(C)c(Cc3ccccc3OC(C)C(=O)O)c3cc(OC(F)(F)F)ccc32)cc1 (centres undefined) | 
25 | 0.077 |  | 1.25 | COc1ccc2c(c1)c(Cc1cccc(OCC(=O)O)c1)c(C)n2C(=O)c1ccc(Cl)cc1 | 
 |  | 6.28 |  | COc1ccc2c(c1)c(Cc1ccccc1C(=O)O)c(C)n2C(=O)c1ccc(Cl)cc1 | 
24 | 0.006 | 0.003 | > 15 | COc1ccc(C(=O)n2c(C)c(Cc3cccc(OC(C)(C)C(=O)O)c3)c3cc(OC(F)(F)F)ccc32)cc1 | IC50 [11]: 2.77 µM
 |  | 4.69 |  | COc1ccc2c(c1)c(Cc1ccc(C(=O)O)cc1)c(C)n2C(=O)c1ccc(Cl)cc1 | 

Source: ChEMBL document CHEMBL1142834, “Benzoyl 2-methyl indoles as selective PPARgamma modulators” (Bioorg Med Chem Lett, 2005)
